Assay outcomes deposited in PubChem BioAssay by several laboratories.
This is a sample that favours compounds with a hit; in the whole collection about 1.9% have one here.
NR2E3 ag-1 = human photoreceptor-specific nuclear receptor agonism. AID 602229. inhibition of corepressor binding, % at 3.98 µM. Q9Y5X4. 360,000 compounds, 0.35% hits. CHO-S Gal4-NCOR/VP16-NR2E3 two-hybrid, luciferase;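 active = inhibition above the mean of all tested compounds plus 3 SD, cut at about 70% in these data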;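 note: higher means lower luciferase signal from less NR2E3 corepressor binding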
MT1-MMP act inh = inhibitors of human MT1-MMP activation; HT1080 RFP-PRO-GFP cells, GFP/RFP ratio fluorescence, overnight; percent of plate control window, DMSO zero; GFP/RFP ratio change, % at 20 µM; 360,000 compounds, 0.061% hits; AID 651647;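 active = GFP/RFP ratio change of at least 30% with cell ATP level not reduced by more than half and red fluorescence within 50% of control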
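Test system: HT1080 RFP-PRO-GFP cells; Benchmarks: DMSO and RFP-L50D-GFP cell wells; Timing: cells overnight before dosing, compound overnight, 37 °C, 5% CO2; Compound: one 20 µM compound dose with 1% DMSO; Read-out: GFP/RFP fluorescence ratio.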
SKN-1 block = inhibitors of C. elegans SKN-1; C. elegans VP596 Pgst-4::GFP/RFP ratio, acrylamide-induced, 24 h; inhibition, % at 21.8 µM; 360,000 compounds, 0.49% hits; AID 624304;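 active = interference check ratio from 0.5 to 1.5 plus GFP to RFP signal ratio inhibition reaching or exceeding a fixed threshold, cut at about 30% in these data, passing the limit was not always enough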
Rev-erbA mod = modulates human Rev-erb alpha binding to DNA; P20393; activity, % at 10 µM; 370,000 compounds, 0.79% hits; AID 1259318; Rev-erbα–FITC-DNA binding, fluorescence polarization, 90 min;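 active = activity above about 14%, limit read from the data; passing the limit was not always enough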
Target sequence (P20393 whole entry, looked up): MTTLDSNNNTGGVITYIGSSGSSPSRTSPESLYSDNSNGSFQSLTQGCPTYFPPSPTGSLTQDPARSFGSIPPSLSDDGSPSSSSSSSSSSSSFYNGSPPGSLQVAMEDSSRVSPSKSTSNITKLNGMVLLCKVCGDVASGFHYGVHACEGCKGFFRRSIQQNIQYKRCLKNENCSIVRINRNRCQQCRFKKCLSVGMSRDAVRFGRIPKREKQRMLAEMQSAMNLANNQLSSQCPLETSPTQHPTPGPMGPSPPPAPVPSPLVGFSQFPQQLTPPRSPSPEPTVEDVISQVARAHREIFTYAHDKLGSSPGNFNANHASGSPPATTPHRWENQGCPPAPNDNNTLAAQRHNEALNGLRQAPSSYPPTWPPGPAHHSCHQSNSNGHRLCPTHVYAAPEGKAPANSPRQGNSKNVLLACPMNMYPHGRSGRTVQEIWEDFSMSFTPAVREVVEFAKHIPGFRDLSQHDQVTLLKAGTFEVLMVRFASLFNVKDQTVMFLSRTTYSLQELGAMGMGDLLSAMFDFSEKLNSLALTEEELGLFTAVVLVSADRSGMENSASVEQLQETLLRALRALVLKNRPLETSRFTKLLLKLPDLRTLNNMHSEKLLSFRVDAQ
NR2E3 ag-2 = NR2E3 (human) agonism | Q9Y5X4 | GST-NR2E3/biotin-RetCOR TR-FRET, 1536-well | inhibition of corepressor binding, % at 4.78 µM | 320,000 compounds, 0.12% hits;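 active = percent inhibition above the cutoff of mean plus 3 SD of all tested compounds, set per screening campaign, cut at about 20% in these data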
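Material: NR2E3–RetCOR corepressor complex | Quantity: 1.35 nM GST-tagged NR2E3 final | Schedule: 5 h at 4 °C | Replication: Singlicate compound wells | Reagent: RetCOR corepressor, biotinylated, 7 nM | Controls: Biotin wells as high control, 0.6% DMSO wells as low control | Signal: TR-FRET, Eu(K)-anti-GST donor, streptavidin-D2 acceptor, ex 340, em 617/671 nm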
PG9 Ab binder = PG9 antibody binding by small molecule. 360,000 compounds, 0.43% hits. inhibition, % at 6.7 µM. TR-FRET gp120-PG9 antibody binding; in the data active = inhibition above about 8.5%
Numbers stand for hits.

Cc1cc(Br)cn2c(Cc3ccccc3C(F)(F)F)c(-c3ccc(F)cc3)nc12 was read as Rev-erbA mod inactive and PG9 Ab binder inactive.
Nc1ccn(C2O[C@H](CO)[C@@H](O)[C@@H]2O)c(=O)n1 (stereo not given in full) was read as Rev-erbA mod inactive.
For Cc1cc2ccccc2n1CCNC(=O)C(C)C the results were NR2E3 ag-1 inactive, MT1-MMP act inh inactive, SKN-1 block 53, Rev-erbA mod inactive, NR2E3 ag-2 inactive and PG9 Ab binder inactive.
C=CCNc1ncnc2sc(SC)nc12 was read as NR2E3 ag-1 inactive, MT1-MMP act inh inactive, SKN-1 block 50, Rev-erbA mod inactive, NR2E3 ag-2 inactive and PG9 Ab binder inactive.
`COC(=O)[C@]12C[C@H](CC(=O)NCCCN3CCCC3=O)C(=O)N(Cc3ccccc3)C1=C[C@H](C1CCCC1)O[C@@H]2C` gave Rev-erbA mod inactive and PG9 Ab binder inactive.
`Cc1cc(C)n(-c2nc(NC(C)C)nc(NC(C)C)n2)n1` gave NR2E3 ag-1 81, MT1-MMP act inh inactive, SKN-1 block inactive, Rev-erbA mod inactive, NR2E3 ag-2 inactive and PG9 Ab binder inactive.
CC(=O)NC1CCCCN(Cc2ccc(Cl)cc2)C1=O (stereo not given) was read as Rev-erbA mod inactive.
For O=S1(=O)c2cc(Cl)ccc2N2CC[C@H](C2)N1Cc1ccc(Cl)c(Cl)c1 the results were Rev-erbA mod inactive and PG9 Ab binder inactive.
`Clc1ccccc1Sc1cnc2ccccc2n1` gave NR2E3 ag-1 inactive, MT1-MMP act inh inactive, SKN-1 block inactive, Rev-erbA mod inactive, NR2E3 ag-2 inactive and PG9 Ab binder inactive.
For Cc1cccc(NC(=S)NCc2cccs2)c1C the results were NR2E3 ag-1 inactive, MT1-MMP act inh inactive, SKN-1 block inactive, Rev-erbA mod inactive, NR2E3 ag-2 inactive and PG9 Ab binder inactive.
`CCCCOc1ccc(C(=O)OC2CC(C)N(C)CC2C)cc1` (stereo not given) gave NR2E3 ag-1 inactive, MT1-MMP act inh inactive, SKN-1 block 42, Rev-erbA mod inactive, NR2E3 ag-2 inactive and PG9 Ab binder inactive.
For O=S1(=O)c2c(cccc2N2CCC[C@@H]2CO)O[C@@H]2CCN1C2 the results were Rev-erbA mod inactive.
`COc1ccc(NS(=O)(=O)c2cccc(-c3nnc(-c4ccccc4)o3)c2)cc1` gave NR2E3 ag-1 inactive, MT1-MMP act inh inactive, SKN-1 block 34, Rev-erbA mod inactive, NR2E3 ag-2 inactive and PG9 Ab binder inactive.
For C[C@H]1CCCN1c1ccc2c(c1)OCCCN(C1CC1)S2(=O)=O the results were Rev-erbA mod inactive.
Screening CC1(C)CC(Cc2ccccc2C(F)(F)F)N(C(=O)OC(C)(C)C)C1 (stereo not given) returned MT1-MMP act inh inactive, SKN-1 block inactive, Rev-erbA mod inactive and PG9 Ab binder inactive.
O=C(Nc1nc2ccccc2s1)c1ccccc1 was read as NR2E3 ag-1 inactive, MT1-MMP act inh inactive, SKN-1 block 65, Rev-erbA mod inactive, NR2E3 ag-2 inactive and PG9 Ab binder inactive.
Screening CCN(CC)Cc1ccc(NC(=O)c2sc3cc(Cl)ccc3c2Cl)cc1 returned NR2E3 ag-1 inactive, MT1-MMP act inh inactive, SKN-1 block 51, Rev-erbA mod inactive, NR2E3 ag-2 inactive and PG9 Ab binder inactive.
Screening CCN(CC)c1nc2ccccc2nc1C(C#N)C(=O)NCCCOC (stereo not given) returned NR2E3 ag-1 inactive, MT1-MMP act inh inactive, SKN-1 block inactive, Rev-erbA mod inactive, NR2E3 ag-2 inactive and PG9 Ab binder inactive.
For c1ccc(CCNc2nnnn2-c2ccccc2)cc1 the results were NR2E3 ag-1 inactive, MT1-MMP act inh inactive, SKN-1 block 37, Rev-erbA mod inactive, NR2E3 ag-2 inactive and PG9 Ab binder inactive.
For c1ccc(-c2nc3ccccc3nc2-c2ccc(CN3CCC4(CC3)CNc3ccccc34)cc2)cc1 the results were Rev-erbA mod inactive and PG9 Ab binder inactive.
For NCCNC(=O)c1c(O)c2cccc3c2n(c1=O)CCC3 the results were NR2E3 ag-1 inactive, MT1-MMP act inh inactive, SKN-1 block inactive, Rev-erbA mod inactive and PG9 Ab binder inactive.
`NNC(=S)NC1CC2CC1C1C=CCC21` (stereo not given) gave NR2E3 ag-1 inactive, MT1-MMP act inh inactive, SKN-1 block inactive, Rev-erbA mod inactive, NR2E3 ag-2 inactive and PG9 Ab binder inactive.
Screening COc1cccc(CN2CCC(Oc3ccc(C(=O)N4CCCCC4)cc3)CC2)c1O returned NR2E3 ag-1 inactive, MT1-MMP act inh inactive, SKN-1 block inactive, Rev-erbA mod inactive, NR2E3 ag-2 inactive and PG9 Ab binder inactive.
Screening Cc1cccnc1NC(=O)c1c(O)c2cccc3c2n(c1=O)CCC3 returned NR2E3 ag-1 inactive, MT1-MMP act inh inactive, SKN-1 block inactive, Rev-erbA mod inactive, NR2E3 ag-2 inactive and PG9 Ab binder inactive.
[O-]/[N+](=C\c1ccco1)c1ccc(Cl)cc1 was read as NR2E3 ag-1 inactive, MT1-MMP act inh inactive, SKN-1 block 36, Rev-erbA mod inactive, NR2E3 ag-2 inactive and PG9 Ab binder inactive.
For O=C1/C(=C/N(C(=O)c2ccco2)c2ccc(Br)cc2)Sc2ccccc21 the results were NR2E3 ag-1 inactive, MT1-MMP act inh inactive, SKN-1 block 38 and NR2E3 ag-2 inactive.
Cc1ccc(C=Cc2ccccn2)cc1 was read as NR2E3 ag-1 inactive, MT1-MMP act inh inactive, SKN-1 block 43, Rev-erbA mod inactive and PG9 Ab binder inactive.
Screening CCCc1cn(-c2ccc3c(c2)[C@@]2(CC(=O)N(C)C2c2ccccc2)C(=O)N3CC(C)C)nn1 (stereo not given in full) returned Rev-erbA mod inactive.
Screening CCN(CC)c1ccc(/C=C2/C(=O)ON=C2C)cc1 returned NR2E3 ag-1 inactive, MT1-MMP act inh inactive, SKN-1 block inactive, Rev-erbA mod inactive, NR2E3 ag-2 inactive and PG9 Ab binder inactive.
`Clc1ccc(-n2nnc(-c3nccs3)n2)cc1Cl` gave NR2E3 ag-1 inactive, MT1-MMP act inh inactive, SKN-1 block 61, Rev-erbA mod inactive, NR2E3 ag-2 inactive and PG9 Ab binder inactive.
For O=C(NCCc1c[nH]c2ccccc12)OCc1cn(-c2cccc(Cl)c2)nn1 the results were Rev-erbA mod inactive.
O=C(CC1CC1)Nc1ccc2c(c1)[C@@H]1C[C@H](CC(=O)NC3CCCC3)O[C@@H](CO)[C@@H]1O2 was read as NR2E3 ag-1 inactive, MT1-MMP act inh inactive, SKN-1 block inactive, Rev-erbA mod inactive and PG9 Ab binder inactive.
O=C(O)CN1C(=O)C2C3CC(C2C1=O)C1C(c2ccc(F)cc2)c2sc(=O)[nH]c2SC31 (stereo not given) was read as NR2E3 ag-1 inactive, MT1-MMP act inh inactive, SKN-1 block 48, Rev-erbA mod inactive, NR2E3 ag-2 inactive and PG9 Ab binder inactive.
